The target of assay [1] is T1, Muscarinic acetylcholine receptor M1 (Rattus norvegicus, UniProt P08482).
T1 sequence (P08482 whole entry): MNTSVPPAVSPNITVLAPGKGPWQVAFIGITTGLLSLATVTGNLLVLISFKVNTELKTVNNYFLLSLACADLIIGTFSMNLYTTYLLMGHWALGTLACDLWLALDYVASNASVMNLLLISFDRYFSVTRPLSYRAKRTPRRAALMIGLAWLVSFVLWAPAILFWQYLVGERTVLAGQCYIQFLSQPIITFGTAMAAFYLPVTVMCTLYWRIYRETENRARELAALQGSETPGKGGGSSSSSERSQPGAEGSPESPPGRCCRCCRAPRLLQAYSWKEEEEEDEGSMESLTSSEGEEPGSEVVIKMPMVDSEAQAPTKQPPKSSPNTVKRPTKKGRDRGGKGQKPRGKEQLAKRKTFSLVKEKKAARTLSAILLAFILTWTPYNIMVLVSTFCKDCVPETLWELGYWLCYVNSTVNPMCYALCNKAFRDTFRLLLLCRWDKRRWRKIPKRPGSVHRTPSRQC
The experiment in a line: Inhibition of binding of [3H]quinuclidinyl benzilate to Muscarinic acetylcholine receptor M1 in rat cerebral cortical membranes at 100 uM concentration. It is filed as cell membranes, Membrane. An outline of the steps: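 Rat cortical membranes with 0.2 nM [3H]quinuclidinyl benzilate in HEPES pH 7.4 with 10 mM MgCl2 and 100 mM NaCl, 30 min at 37 °C, triplicate. Atropine 1 µM defined nonspecific binding. Percent inhibition was read at 100 µM test agent; mean ± SEM, n = 4.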

Assay [2] has as its target T1, Muscarinic acetylcholine receptor M1. The experiment in a line: Affinity versus [3H]oxotremorine M (agonist) binding to Muscarinic acetylcholine receptor M1 in Rat Cerebral Cortical Membranes, (Kd=[…]).
Assay [3] concerns the target T2, Muscarinic acetylcholine receptor M2 (Homo sapiens, UniProt P08172).
T2 sequence (P08172 whole entry): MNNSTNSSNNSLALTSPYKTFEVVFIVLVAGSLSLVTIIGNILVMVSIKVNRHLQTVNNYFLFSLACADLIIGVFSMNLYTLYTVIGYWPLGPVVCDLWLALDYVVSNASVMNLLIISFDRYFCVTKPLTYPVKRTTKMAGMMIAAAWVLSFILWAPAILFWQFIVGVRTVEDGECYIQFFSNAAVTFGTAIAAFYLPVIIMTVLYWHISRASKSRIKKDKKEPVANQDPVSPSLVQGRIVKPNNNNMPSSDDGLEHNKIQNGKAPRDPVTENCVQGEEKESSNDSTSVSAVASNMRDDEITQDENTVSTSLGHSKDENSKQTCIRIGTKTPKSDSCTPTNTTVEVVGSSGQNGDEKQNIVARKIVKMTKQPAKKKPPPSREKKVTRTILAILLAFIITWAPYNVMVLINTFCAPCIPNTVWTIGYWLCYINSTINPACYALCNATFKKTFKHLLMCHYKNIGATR
The experiment in a line: Inhibitory activity against [3H]quinuclidinyl Benzilate binding to Muscarinic acetylcholine receptor M2 in the absence of GTP. Put shortly: (§1)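 Membranes from CHO cells expressing human M2 receptor. Competition against 0.1 nM [3H]quinuclidinyl benzilate in 25 mM sodium phosphate pH 7.4, 5 mM MgCl2, without or with 10 μM GTP; 30 min at 37 °C, triplicate. Nonspecific binding with 1 μM atropine. Filtration, scintillation counting.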

Assay [4] addresses T2, Muscarinic acetylcholine receptor M2. The experiment in a line: Inhibitory activity against [3H]quinuclidinyl Benzilate binding to Muscarinic acetylcholine receptor M2 in the presence of GTP. An outline of the steps: as §1
For assay [5] the target is unchanged. Description: Inhibition of binding of [3H]quinuclidinyl benzilate to muscarinic receptors in membranes of CHO cells transfected with Muscarinic acetylcholine receptor M2. Type of assay: cell membranes.
The target of assay [6] is T3, Muscarinic acetylcholine receptor M4 (Homo sapiens, UniProt P08173).
T3 sequence (P08173 whole entry): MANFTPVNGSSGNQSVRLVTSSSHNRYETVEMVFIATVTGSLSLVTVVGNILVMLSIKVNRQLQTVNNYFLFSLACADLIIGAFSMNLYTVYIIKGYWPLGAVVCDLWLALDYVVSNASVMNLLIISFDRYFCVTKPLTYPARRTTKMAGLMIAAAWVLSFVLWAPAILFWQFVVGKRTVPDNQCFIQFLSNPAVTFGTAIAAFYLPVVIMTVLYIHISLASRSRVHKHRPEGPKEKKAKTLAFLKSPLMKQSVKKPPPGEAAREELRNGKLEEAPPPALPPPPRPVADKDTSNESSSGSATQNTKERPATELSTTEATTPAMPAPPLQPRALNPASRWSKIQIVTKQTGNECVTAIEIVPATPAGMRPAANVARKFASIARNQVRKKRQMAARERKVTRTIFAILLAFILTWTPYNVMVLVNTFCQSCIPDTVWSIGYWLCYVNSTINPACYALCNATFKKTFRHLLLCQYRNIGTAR
The experiment in a line: Inhibition of binding of [3H]quinuclidinyl benzilate to muscarinic receptors in membranes of CHO cells transfected with Muscarinic acetylcholine receptor M4. It is filed as cell membranes.

On to `CC(=O)OC1CC2CCCC1N2` (stereo unspecified), for which the Ki (in general, a dissociation constant, usually derived from enzyme kinetics or from competition with a known ligand) in assay [1] worked out at 22000 nM; in assay [2], 5.6 nM; in assay [5], 2.6 nM; in assay [6] it was 33 nM. Moreover, the half-inhibitory concentration (IC50) (in general, the concentration needed to halve the response being measured) was 17 nM in assay [3] and 120 nM in assay [4].
